What was measured:
Assay type in all cases: functional
Design in all cases: scale not given: the % may be the effect or the level left
[1] = tested on: SK-OV-3; experiment: Growth inhibition of human SKOV3 cells assessed tumor cell growth at 10^-5 M
Summary of the method: (§1)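 NCI 60-human-tumor-cell-line panel screen. Each compound was tested at a single concentration of 10^-5 M, and percent growth of tumor cells was recorded for each cell line. Growth inhibition was expressed from these percent-growth values.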

[2] = tested on: MCF7; experiment: Growth inhibition of human MCF7 cells assessed tumor cell growth at 10^-5 M; summary of the method: as §1
[3] = tested on: 786-0; experiment: Growth inhibition of human 786-0 cells assessed tumor cell growth at 10^-5 M; summary of the method: as §1
[4] = tested on: SK-MEL-28; experiment: Growth inhibition of human SK-MEL-28 cells assessed tumor cell growth at 10^-5 M; summary of the method: as §1
[5] = tested on: COLO 205; experiment: Growth inhibition of human COLO205 cells assessed tumor cell growth at 10^-5 M; summary of the method: as §1
[6] = tested on: CCRF-CEM; experiment: Growth inhibition of human CCRF-CEM cells assessed tumor cell growth at 10^-5 M; summary of the method: as §1
[7] = tested on: BT-549; experiment: Growth inhibition of human BT549 cells assessed tumor cell growth at 10^-5 M; summary of the method: as §1
[8] = tested on: ACHN; experiment: Growth inhibition of human ACHN cells assessed tumor cell growth at 10^-5 M; summary of the method: as §1
[9] = tested on: MDA-MB-468; experiment: Growth inhibition of human MDA-MB-468 cells assessed tumor cell growth at 10^-5 M; summary of the method: as §1
[10] = tested on: SF-268; experiment: Growth inhibition of human SF268 cells assessed tumor cell growth at 10^-5 M; summary of the method: as §1
[11] = tested on: TK-10; experiment: Growth inhibition of human TK10 cells assessed tumor cell growth at 10^-5 M
Summary of the method: (§2)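 Single-dose screen at 10^-5 M across the 60 human tumor cell line panel, run to NCI standards. The value is the percent growth of each cell line in the presence of compound. Compounds active at this dose moved on to five-concentration testing (10^-4 to 10^-8 M).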

[12] = tested on: NCI-H460; experiment: Growth inhibition of human NCI-H460 cells assessed tumor cell growth at 10^-5 M; summary of the method: as §1
[13] = tested on: UO-31; experiment: Growth inhibition of human UO31 cells assessed tumor cell growth at 10^-5 M; summary of the method: as §2
[14] = tested on: HL-60(TB); experiment: Growth inhibition of human HL-60(TB) cells assessed tumor cell growth at 10^-5 M
Summary of the method: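 HL-60(TB), part of the 60-line panel, tested at a single concentration of 10^-5 M. The read-out is percent tumor cell growth relative to untreated growth.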

[15] = tested on: NCI-H522; experiment: Growth inhibition of human NCI-H522 cells assessed tumor cell growth at 10^-5 M; summary of the method: as §1
[16] = tested on: OVCAR-8; experiment: Growth inhibition of human OVCAR8 cells assessed tumor cell growth at 10^-5 M; summary of the method: as §1
[17] = tested on: IGROV-1; experiment: Growth inhibition of human IGROV1 cells assessed tumor cell growth at 10^-5 M; summary of the method: as §1
[18] = tested on: HCC 2998; experiment: Growth inhibition of human HCC2998 cells assessed tumor cell growth at 10^-5 M; summary of the method: as §1
[19] = tested on: HOP-92; experiment: Growth inhibition of human HOP92 cells assessed tumor cell growth at 10^-5 M; summary of the method: as §1
[20] = tested on: CAKI-1; experiment: Growth inhibition of human Caki1 cells assessed tumor cell growth at 10^-5 M; summary of the method: as §1
[21] = tested on: HCT-116; experiment: Growth inhibition of human HCT116 cells assessed tumor cell growth at 10^-5 M; summary of the method: as §1
[22] = tested on: SF-539; experiment: Growth inhibition of human SF539 cells assessed tumor cell growth at 10^-5 M; summary of the method: as §1
[23] = tested on: LOX IMVI; experiment: Growth inhibition of human LOXIMVI cells assessed tumor cell growth at 10^-5 M; summary of the method: as §1
[24] = tested on: PC-3; experiment: Growth inhibition of human PC3 cells assessed tumor cell growth at 10^-5 M; summary of the method: as §1
[25] = tested on: SF-295; experiment: Growth inhibition of human SF295 cells assessed tumor cell growth at 10^-5 M; summary of the method: as §1
[26] = tested on: OVCAR-4; experiment: Growth inhibition of human OVCAR4 cells assessed tumor cell growth at 10^-5 M; summary of the method: as §1
[27] = tested on: HCT-15; experiment: Growth inhibition of human HCT15 cells assessed tumor cell growth at 10^-5 M; summary of the method: as §1
[28] = tested on: DU-145; experiment: Growth inhibition of human DU145 cells assessed tumor cell growth at 10^-5 M; summary of the method: as §1
[29] = tested on: NCI/ADR-RES; experiment: Growth inhibition of human NCI/ADR-RES cells assessed tumor cell growth at 10^-5 M; summary of the method: as §1
[30] = tested on: SN12C; experiment: Growth inhibition of human SN12C cells assessed tumor cell growth at 10^-5 M; summary of the method: as §1
[31] = tested on: SK-MEL-2; experiment: Growth inhibition of human SK-MEL-2 cells assessed tumor cell growth at 10^-5 M; summary of the method: as §1
[32] = tested on: A549; experiment: Growth inhibition of human A549 cells assessed tumor cell growth at 10^-5 M; summary of the method: as §1
[33] = tested on: RXF 393; experiment: Growth inhibition of human RXF393 cells assessed tumor cell growth at 10^-5 M; summary of the method: as §1
[34] = tested on: SNB-75; experiment: Growth inhibition of human SNB75 cells assessed tumor cell growth at 10^-5 M; summary of the method: as §2
[35] = tested on: NCI-H23; experiment: Growth inhibition of human NCI-H23 cells assessed tumor cell growth at 10^-5 M; summary of the method: as §1
[36] = tested on: NCI-H322M; experiment: Growth inhibition of human NCI-H322M cells assessed tumor cell growth at 10^-5 M; summary of the method: as §1
[37] = tested on: MDA-MB-231; experiment: Growth inhibition of human MDA-MB-231 cells assessed tumor cell growth at 10^-5 M; summary of the method: as §1
[38] = tested on: K562; experiment: Growth inhibition of human K562 cells assessed tumor cell growth at 10^-5 M; summary of the method: as §1
[39] = tested on: Malme-3M; experiment: Growth inhibition of human MALME-3M cells assessed tumor cell growth at 10^-5 M; summary of the method: as §1
[40] = tested on: T47D; experiment: Growth inhibition of human T47D cells assessed tumor cell growth at 10^-5 M; summary of the method: as §2
[41] = tested on: SK-MEL-5; experiment: Growth inhibition of human SK-MEL-5 cells assessed tumor cell growth at 10^-5 M; summary of the method: as §1
[42] = tested on: HOP-62; experiment: Growth inhibition of human HOP62 cells assessed tumor cell growth at 10^-5 M; summary of the method: as §1
[43] = tested on: OVCAR-3; experiment: Growth inhibition of human OVCAR3 cells assessed tumor cell growth at 10^-5 M; summary of the method: as §1
[44] = tested on: KM12; experiment: Growth inhibition of human KM12 cells assessed tumor cell growth at 10^-5 M; summary of the method: as §1
[45] = tested on: U-251; experiment: Growth inhibition of human U251 cells assessed tumor cell growth at 10^-5 M; summary of the method: as §2
[46] = tested on: SW-620; experiment: Growth inhibition of human SW620 cells assessed tumor cell growth at 10^-5 M; summary of the method: as §2
[47] = tested on: NCI-H226; experiment: Growth inhibition of human NCI-H226 cells assessed tumor cell growth at 10^-5 M; summary of the method: as §1
[48] = tested on: HT-29; experiment: Growth inhibition of human HT-29 cells assessed tumor cell growth at 10^-5 M; summary of the method: as §1
[49] = Growth inhibition of human Hs 578T cells assessed tumor cell growth at 10^-5 M; summary of the method: as §1
[50] = tested on: UACC-257; experiment: Growth inhibition of human UACC257 cells assessed tumor cell growth at 10^-5 M; summary of the method: as §2
[51] = tested on: MDA-MB-435; experiment: Growth inhibition of human MDA-MB-435 cells assessed tumor cell growth at 10^-5 M; summary of the method: as §1
[52] = tested on: OVCAR-5; experiment: Growth inhibition of human OVCAR5 cells assessed tumor cell growth at 10^-5 M; summary of the method: as §1
[53] = tested on: M14; experiment: Growth inhibition of human M14 cells assessed tumor cell growth at 10^-5 M; summary of the method: as §1
[54] = tested on: UACC-62; experiment: Growth inhibition of human UACC62 cells assessed tumor cell growth at 10^-5 M; summary of the method: as §2
[55] = tested on: A498; experiment: Growth inhibition of human A498 cells assessed tumor cell growth at 10^-5 M; summary of the method: as §1
[56] = tested on: EKVX; experiment: Growth inhibition of human EKVX cells assessed tumor cell growth at 10^-5 M; summary of the method: as §1
[57] = tested on: MOLT-4; experiment: Growth inhibition of human MOLT4 cells assessed tumor cell growth at 10^-5 M; summary of the method: as §1
[58] = tested on: SNB-19; experiment: Growth inhibition of human SNB19 cells assessed tumor cell growth at 10^-5 M; summary of the method: as §2

**Q.** What does the source list for `C=CCn1cc(/C=C2\C(=O)N(c3cccc(Cl)c3)N=C2C)c2ccccc21`?
**A.** Activity [1]: 94.6%; Activity [2]: 79.85%; Activity [3]: 115.97%; Activity [4]: 97.08%; Activity [5]: 113.25%; Activity [6]: 94.38%; Activity [7]: 89.1%; Activity [8]: 94.59%; Activity [9]: 84.91%; Activity [10]: 101.01%; Activity [11]: 110.49%; Activity [12]: 91.1%; Activity [13]: 74.52%; Activity [14]: 99.5%; Activity [15]: 104.32%; Activity [16]: 88.73%; Activity [17]: 98.62%; Activity [18]: 103.61%; Activity [19]: 72.84%; Activity [20]: 73.37%; Activity [21]: 89.43%; Activity [22]: 97.52%; Activity [23]: 90.56%; Activity [24]: 101.22%; Activity [25]: 89.63%; Activity [26]: 82.6%; Activity [27]: 96.63%; Activity [28]: 101.89%; Activity [29]: 91.67%; Activity [30]: 101.52%; Activity [31]: 100.76%; Activity [32]: 104.05%; Activity [33]: 90.86%; Activity [34]: 71.75%; Activity [35]: 75.8%; Activity [36]: 79.41%; Activity [37]: 84.32%; Activity [38]: 77.68%; Activity [39]: 106.35%; Activity [40]: 69.36%; Activity [41]: 85.6%; Activity [42]: 102.06%; Activity [43]: 116.71%; Activity [44]: 90.06%; Activity [45]: 98.8%; Activity [46]: 97.77%; Activity [47]: 70.94%; Activity [48]: 105.44%; Activity [49]: 97.36%; Activity [50]: 88.64%; Activity [51]: 84.21%; Activity [52]: 86.3%; Activity [53]: 96.28%; Activity [54]: 69.6%; Activity [55]: 69.09%; Activity [56]: 54.36%; Activity [57]: 75.53%; Activity [58]: 109.63%
